Sampled rows, rich in hits. Any-hit rate of the full collection: about 2.1%.
m5-HT2A agonist: agonists of mouse serotonin 5-HT2A receptor (HTR2A) | CHO-K1 mHTR2A beta-arrestin complementation, luminescence; percent of 30 µM serotonin response | hit rate 0.66% among 360,000 | activation, % at 7.6 µM | P35363;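 active means activation above a run cutoff, the mean activation of all tested compounds plus 3 SD, cut at about 14% in these data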;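 further: 0% = plate median of compound wells and 100% = 30 µM serotonin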
CXCR6 inh: inhibitors of human CXCR6 receptor; hit rate 0.36% among 360,000; O00574; CHO-K1 PathHunter CXCR6 beta-arrestin, luminescence; AID 602244; inhibition, % at 20 µM; in the data active means inhibition above about 34%, passing the limit was not always enough;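 further: antagonist mode with CXCL16 agonist at 10 nM final; 0% = 10 nM CXCL16 with DMSO and 100% = unstimulated wells without agonist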
APJ ag: APJ receptor agonism; CHO-K1 APJ PathHunter beta-arrestin, luminescence; 0% DMSO wells, 100% apelin; activation, % at 20 µM; hit rate 0.11% among 330,000;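 active means activation more than six SD over the plate average, tested at 20 µM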;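 further: 0% = DMSO alone and 100% = apelin-13 at 10 nM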
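Material: CHO-K1 APJ beta-arrestin complementation cell line; Input: cell density 1000 per well; Incubation: compound stimulation 90 min at 25 °C, detection 60 min; Signal: luminescence from split beta-galactosidase complementation, Galacton Star/Emerald II substrate; Controls: DMSO-only wells as negative, 10 nM Apelin-13 as positive control.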
APJ antag: APJ receptor antagonism. P35414. CHO-K1 APJ beta-arrestin complementation, luminescence. inhibition, % at 20 µM. hit rate 0.32% among 330,000. AID 2521;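 active means inhibition above about 40% at 20 µM, limit read from the data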;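 further: cells challenged with 10 nM apelin-13 agonist together with compound; plate controls were apelin-13 plus DMSO wells for no effect and DMSO wells lacking apelin-13 for full effect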
EBI2 antag: blocks human EBI2 receptor beta-arrestin signaling. P32249. EBI2 beta-arrestin recruitment, luminescence, 7a,25-OHC stimulated. inhibition, % at 5 µM. hit rate 0.81% among 360,000; in the data active means inhibition above about 38%;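 further: enzyme fragment complementation signal reports receptor beta-arrestin coupling in cells; 0% = agonist plus DMSO wells and 100% = wells without agonist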
CCR6 antagonist: blocks CCL20-driven beta-arrestin recruitment at human CCR6 | P51684 | CHO-K1 CCR6 PathHunter beta-arrestin, luminescence, CCL20-stimulated | inhibition, % at 20 µM | hit rate 0.49% among 340,000 | AID 493098;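 active means compounds whose inhibition of the agonist-driven luminescence signal at 20 µM reaches about 50%, limit read from the data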;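 further: cells stimulated with CCL20 at 14 nM final; plate controls were DMSO with CCL20 for no effect and DMSO without agonist for full effect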
Target sequence (P51684 whole entry, looked up): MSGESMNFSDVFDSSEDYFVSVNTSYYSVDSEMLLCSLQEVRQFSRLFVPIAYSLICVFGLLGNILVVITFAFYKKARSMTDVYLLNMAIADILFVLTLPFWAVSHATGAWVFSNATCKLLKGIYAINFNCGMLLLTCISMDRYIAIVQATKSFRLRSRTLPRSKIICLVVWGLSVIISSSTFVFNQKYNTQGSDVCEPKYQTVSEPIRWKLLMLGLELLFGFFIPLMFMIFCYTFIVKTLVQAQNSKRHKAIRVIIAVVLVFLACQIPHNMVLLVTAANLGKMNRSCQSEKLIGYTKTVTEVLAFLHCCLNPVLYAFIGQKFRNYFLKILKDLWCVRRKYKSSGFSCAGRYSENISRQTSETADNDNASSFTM
EBI2 conf: EBI2 (human) antagonism, single concentration confirmation. shares compounds with EBI2 antag. EBI2 beta-arrestin luminescence, 7a,25-OHC antagonism. inhibition, % at 5 µM. hit rate 29% among 2,400. AID 651997;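 active means inhibition of at least 50%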
EBI2 agonist: EBI2 agonism counter-screen; shares compounds with EBI2 antag; EBI2-expressing cells, agonist mode, luminescence, 60 min; 0% vehicle, 100% 7α,25-dihydroxycholesterol control; activation, % at 5 µM; 2,400 tested, under 10 active;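 active means activation of at least 50%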
bGal counter: beta-galactosidase inhibition counter-screen | shares compounds with EBI2 antag | purified beta-galactosidase, luminescent Galacton Star, 15 min | inhibition, % at 5 µM | hit rate 1% among 2,400 | AID 652176;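 active means replicate-average signal at least 3 plate SD below neutral wells, shown as high inhibition, flagging enzyme-inhibiting false positives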;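 further: 0% = DMSO wells with enzyme and 100% = wells lacking enzyme; higher means stronger loss of beta-gal luminescence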
Starred values were filed as active, the others as inactive; . = no result given.

SMILES | m5-HT2A agonist | CXCR6 inh | APJ ag | APJ antag | EBI2 antag | CCR6 antagonist | EBI2 conf | EBI2 agonist | bGal counter
CC(C)N(C(=O)CSc1nnnn1-c1ccc2c(c1)OCO2)C(C)C | 0 | 0 | -6 | -3 | 4 | 3 | . | . | .
O=C(c1cc(=O)c2ccccc2o1)N1CCN(c2ccccc2F)CC1 | -5 | 2 | -4 | 6 | 64* | 5 | 33 | 0 | -11
O=C(c1ccc2ccccc2c1)N1CCN(c2ccc([N+](=O)[O-])c(N3CCOCC3)c2)CC1 | -6 | -3 | -3 | -14 | 47* | 7 | 34 | 0 | 7
Cc1ccc(CN2CCN(/N=C/c3ccc(C(=O)O)cc3)CC2)c(C)c1 | 1 | 2 | -1 | 12 | -16 | 6 | . | . | .
O=C(NCC1OCCc2ccccc21)c1ccc(NC(=O)c2ccccc2Cl)cc1 (stereo unspecified) | -3 | -1 | 0 | -11 | 1 | 3 | . | . | .
O=C(COC(=O)Cc1ccccc1[N+](=O)[O-])Nc1nnc(-c2ccccc2)o1 | 13 | 2 | -5 | -5 | -4 | 13 | . | . | .
O=C(/C=C/c1ccc([N+](=O)[O-])cc1)N1CCN(c2ccccc2F)CC1 | -2 | 5 | 2 | 8 | 68* | -10 | 24 | 2 | 7
CCn1c(SCC(=O)NNC(=O)c2ccc(OC)cc2)nnc1-c1ccco1 | -2 | 2 | -1 | -35 | 70* | 3 | 50 | 2 | 5
CCOc1cccc2cc(C(=O)NCCC3=CCCCC3)c(=O)oc12 | 6 | -1 | 1 | -4 | -4 | 16 | . | . | .
COc1cc(C(=O)N2CCN(c3ncnc4sc(C)c(C)c34)CC2)cc(OC)c1OC | 6 | -9 | 6 | 16 | -7 | -9 | . | . | .
CCCCCCNC(=O)O[C@H]1C[C@@H]2C(=O)N(c3ccccc3)C(=O)[C@@H]2[C@@H]2CN(S(=O)(=O)c3ccc(C)cc3)C[C@]12O | 6 | 10 | . | . | 4 | . | . | . | .
COc1ccc(CN(Cc2cc3cc(C)ccc3[nH]c2=O)C(=O)N(C)C)cc1 | -2 | -1 | -6 | 3 | 0 | -8 | . | . | .
COc1ccc(S(=O)(=O)N(C)CC(=O)N2CCOCC2)cc1 | 0 | -8 | -2 | -12 | 0 | 18 | . | . | .
N#Cc1ccccc1S(=O)(=O)N1CCN(c2nc(-c3cccnc3)nc3ccccc23)CC1 | 12 | 4 | 4 | 2 | -14 | 2 | . | . | .
O=C(c1ccc(Br)cc1)c1cc(-c2ccccn2)c(N2CCOCC2)s1 | 2 | 3 | -3 | 13 | 37* | 27 | 39 | -2 | -16
O=C(O/N=C\c1ccc(N2CCCCC2)c([N+](=O)[O-])c1)c1ccc(Cl)cc1Cl | -8 | 11 | -3 | 13 | 51* | 14 | 13 | 1 | 7
CCc1nc2c(OC)cccn2c1N(C)C(=O)c1ccccc1F | 2 | -5 | . | . | -1 | . | . | . | .
O=C1CC2(CCN(C(=O)C3CC(=O)N(c4ccccc4)C3)CC2)Oc2ccccc21 (stereo unspecified) | -1 | -1 | -6 | -49 | 65* | -2 | 21 | 1 | 6
Cc1cccc(OCC(=O)NC2CCCc3ccccc32)c1C (stereo unspecified) | -7 | 1 | -4 | -9 | 57* | 12 | 58* | -1 | -21
Cc1ccc(C)c(S(=O)(=O)N2CCN(C(=O)CCCc3c[nH]c4ccccc34)CC2)c1 | 1 | 1 | 1 | -37 | 60* | 16 | 34 | 1 | 6
O=C(c1ccccc1NS(=O)(=O)c1cccc2cccnc12)N1CCOCC1 | -3 | -1 | 2 | -25 | -4 | -9 | . | . | .
CC1(C)C[C@H](O)[C@]2(CO)CC[C@]3(C)C(=CCC4[C@@]5(C)CC[C@H](O)C(C)(C)C5CC[C@]43C)[C@@H]2C1 (stereo partly specified) | -1 | 1 | -1 | -12 | -21 | -5 | . | . | .
Cc1nc(SCc2nc3ccccc3[nH]2)c2oc3cc([N+](=O)[O-])ccc3c2n1 | -1 | -7 | 3 | -32 | 48* | 11 | 59* | 0 | 2
O=C(c1cc2c(s1)-c1ccccc1OC2)N1CCN(c2ccccc2)CC1 | -5 | 0 | -1 | 18 | 60* | 3 | 55* | -1 | -14

Assay outcomes deposited in PubChem by several laboratories.
